High-throughput results from PubChem.
hDAT+cocaine: changed hDAT dopamine uptake under cocaine IC80, either direction, primary screen, cocaine antagonist project, cell-based, LLC-PK1 hDAT, [14C]-dopamine uptake, MLSMR; Sodium-dependent dopamine transporter (Homo sapiens), Q01959; LLC-PK1 hDAT cells, [14C]-dopamine uptake with cocaine IC80; actives deviate in either direction; 110,000 compounds, 1.3% hits; B-score at 10 µM; AID 449768, 2010;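 active = Z score or B-score, a plate-position-corrected score, falls beyond the plate's 99.7% confidence bounds, in either direction; inactive = both scores lie inside the 99.7% bounds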;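 also: scored against the spread of the other compound wells on the same plate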
WNV protease inh: inhibitors of WNV NS2B-NS3 protease, primary screen, biochemical, fluorogenic substrate. 65,000 compounds, 0.18% hits. z-score (test concentration not listed). fluorogenic substrate Ex360/Em465; stronger effect = lower value. AID 577, 2007. Genome polyprotein (West Nile virus), P06935; in the data active = z-score below about -3
D1 mod: D1 CRE-luciferase signal change, two-sided – cell-based, HEK293 D1, dopamine EC30, D1 allosteric modulator project, primary screen; dopamine EC30 potentiation; actives deviate in either direction; B-score at 10 µM; 58,000 compounds, 5.9% hits; AID 641, 2007;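 active = luminescence count or its row- and column-corrected plate score outside the 99.7% band of the plate's sample wells, on either side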
Target sequence (P21728 whole entry, looked up): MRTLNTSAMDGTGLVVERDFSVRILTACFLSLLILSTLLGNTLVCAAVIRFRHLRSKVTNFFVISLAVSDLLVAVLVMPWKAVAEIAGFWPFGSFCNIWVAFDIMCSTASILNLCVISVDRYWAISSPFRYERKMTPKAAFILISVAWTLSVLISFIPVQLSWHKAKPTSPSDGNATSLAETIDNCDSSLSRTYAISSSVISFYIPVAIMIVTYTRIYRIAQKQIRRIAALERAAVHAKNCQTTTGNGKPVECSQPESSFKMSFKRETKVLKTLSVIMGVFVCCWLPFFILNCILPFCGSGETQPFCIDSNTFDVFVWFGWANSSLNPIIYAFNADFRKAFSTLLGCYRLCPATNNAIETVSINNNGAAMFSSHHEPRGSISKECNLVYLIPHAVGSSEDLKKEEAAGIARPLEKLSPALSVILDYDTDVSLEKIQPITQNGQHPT
AP ELISA ortho: alternative complement pathway inhibitors, primary screen, biochemical, ELISA, human serum, orthogonally pooled compounds; LPS-coated ELISA, C3 deposition; tested in compound mixtures; inhibition, % at 5 µM; 62,000 compounds, 0.08% hits; AID 1235, 2008;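 active = inhibition above 30% in each of the two pooled mixtures holding the compound, so the lower value exceeds 30%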;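 also: 0% = serum in Mg-EGTA without compound and 100% = EDTA serum blank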
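Medium: diluted human serum in Mg2+-EGTA GVB++. Assay system: human serum complement alternative pathway, C3 deposition onto LPS. Also added: Plate-bound LPS. Technique: Anti-C3 ELISA, OD 450 nm. Measure: percent inhibition. Incubation: 1 h at 37 °C. Dosing: 5 µM each compound, pools of ten, 50 µM per pool.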
D1 PAM confirm: D1 receptor positive allosteric modulators, retest, confirmation, cell-based, HEK293 D1, CRE-luciferase, duplicate; shares compounds with D1 mod; dopamine EC30 potentiation; stronger effect = higher value; luminescence at 10 µM; 2,200 compounds, 88% hits; AID 642, 2007;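 active = luminescence in either of two replicates above the same-plate mean plus 3 SD of the low-dose dopamine control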
D1 no dopamine: D1 receptor agonism without dopamine, confirmation, mechanism study for D1 allosteric modulator project, cell-based, HEK293 D1, CRE-luciferase, secondary assay 1; luminescence at 10 µM; shares compounds with D1 mod; AID 646, 2007; luminescence, no dopamine; stronger effect = higher value; 1,900 compounds, 0.8% hits; in the data active = luminescence above about 3900
Isoprot counter: counter-screen for D1 modulators: isoproterenol response in HEK293 cells. 2,200 compounds, 63% hits. shares compounds with D1 mod. luminescence at 10 µM. HEK293 D1 CRE-luciferase, isoproterenol EC30 counter-screen; stronger effect = higher value;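 active = luminescence in either replicate above plate mean of wells with a partly effective reference agonist dose plus 3 SD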;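 also: isoproterenol raises cAMP through native beta-adrenoceptor Gs so signal bypasses D1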
* marks the source's active call; other numbers are inactive results; . = no result given. This excerpt belongs to a sample that is enriched for hits.

SMILES	hDAT+cocaine	WNV protease inh	D1 mod	AP ELISA ortho	D1 PAM confirm	D1 no dopamine	Isoprot counter
COC(=O)c1cc(OC)c(OC)cc1NC(=O)C1CCC(=O)N1S(=O)(=O)c1ccc(C)cc1 (stereo unspecified)	0.24	0.53	9.2*	-3	16888*	.	7188*
COc1cc2c(cc1OC)-c1cc(NC3CCCCCC3)nc(=O)n1CC2	0.62	0.26	4*	7	20748*	2368	16100*
COC(=O)C1=C(C)NC(=O)NC1C1CC=CCC1 (stereo unspecified)	-0.23	-1	3.3*	10	4764	1316	2036
Fc1ccc(-c2nnc3sc(C4COc5ccccc5O4)nn23)cc1 (stereo unspecified)	-0.56	-0.91	1.1	14	.	.	.
CCCn1c(=O)c(C(=O)NCc2ccncc2)c(O)c2ccccc21	0.76	-0.73	5.2*	10	6720*	1628	2880
Cc1ccc(CC(=O)N2CCC(c3nc4c(nnn4Cc4ccccc4)c(=O)[nH]3)CC2)cc1	0.76	0.39	4.9*	13	7652	1488	2644
Clc1ccccc1-c1nnc2sc(-c3ccc(Br)o3)nn12	2	2.3	2.3*	10	8388*	1560	2532
c1ccc(-c2cc(CSc3nc4ccccc4[nH]3)on2)cc1	0.12	0.2	-2.3	23	.	.	.
Cc1noc(C)c1CSc1ncnc2sc(C)c(C)c12	-1.4	0.3	5.2*	24	10232*	1588	3508*
Cc1ccc(CC(=O)NCc2ccc3c(c2)OCO3)cc1	-1.9	.	.	.	.	.	.
C#CCNC(=O)C1=C[C@H](C2CCCCC2)[C@@H](CCCO)[C@H](OCC)O1	-0.49	.	.	.	.	.	.
Fc1cc(Br)ccc1Nc1nc2ccccc2n2nnnc12	-0.46	0.25	3.1*	14	10956*	1572	2596
CCOC(=O)c1nn(-c2ccccc2)c(=O)c2c(N)scc12	0.53	1.7	6.3*	22	16104*	1620	3536*
COCCn1c(C)cc(C(=O)CSc2nc(C)nc3sc4c(c23)CCC4)c1C	0.79	0.26	1.5	-10	.	.	.
Cc1c(NC(=O)CC(=O)Nc2c(C)n(C)n(-c3ccccc3)c2=O)c(=O)n(-c2ccccc2)n1C	-1.4	1.6	.	3	.	.	.
CS(=O)(=O)c1sc2nc(-c3cccs3)cc(-c3ccccc3)c2c1N	0.15	-0.75	5.1*	-1	15760*	1468	2904
CCOC(=O)c1cnc(-n2nc(C)cc2C)nc1Nc1cccc(C(=O)O)c1	-0.82	0.84	4.3*	0	9100*	1376	2968
O=C(Nc1cccc2c1[nH]c1ccccc12)C(F)(F)F	-0.54	.	.	.	.	.	.
O=C(O)c1ccccc1-c1ccccc1C(=O)NCCCO	0.93	.	.	.	.	.	.
O=C(Nc1ncnc2sc3c(c12)CCCCC3)c1ccco1	-0.16	-0.05	5.3*	11	9540*	1788	2888
CC(=O)NCCn1c(SCc2ccccc2F)nc2ccccc2c1=O	0.76	1.3	9.1*	10	8204*	1528	3388*
Cc1cc(C)nc(-n2nc(C)cc2NC(=O)CNCc2ccccc2)n1	0.53	.	.	.	.	.	.
CC(=O)Nc1ccc(OCC(O)CN2CCN(c3cc(Cl)ccc3C)CC2)cc1 (stereo unspecified)	2.3	-0.02	0.036	8	.	.	.
Cc1noc(C)c1C(=O)OCC(=O)c1c(N)n(CC(C)C)c(=O)n(C)c1=O	-0.11	-1.1	1.8	9	.	.	.
COC(=O)CSc1nc2sc3c(c2c(=O)n1-c1ccccc1)CCN(C)C3	-0.26	-0.87	17*	-6	10640*	1480	3944*
SMILES	hDAT+cocaine	WNV protease inh	D1 mod	AP ELISA ortho	D1 PAM confirm	D1 no dopamine	Isoprot counter
COc1ccc(CSc2n[nH]c(C)n2)cc1Br	-0.79	0.15	6.5*	5	10580*	.	2984*
c1ccc(Cn2c(-c3ccco3)nc3nc4ccccc4nc32)cc1	0.031	-0.56	3.5*	2	7452*	1544	3168*
Cc1cc(NC(=O)c2sccc2C)n(-c2cccc(Cl)c2)n1	1.3	0.18	4.9*	8	12892*	1740	3424*
CCC(c1c(C)[nH]oc1=O)c1c(C)[nH]oc1=O	-1.4	0.25	-1.1	-1	.	.	.
OC[C@H]1O[C@@H](n2cnc3c(NC4CCCC4)ncnc32)[C@H](O)[C@@H]1O	0.68	-2	5.5*	-9	7504*	2116	5496*
COc1ccccc1Nc1nc(N2CCOCC2)nc(N2CCOCC2)n1	0.0053	.	.	.	.	.	.
CCOC(=O)c1sc(C)c2c1NC(c1ccc(Cl)cc1)NC2=O (stereo unspecified)	-1.3	.	.	.	.	.	.
CCn1nnc(-c2ccccc2NC(=O)c2cc(OC)cc(OC)c2)n1	0.49	2.1	0.98	0	.	.	.
O=C(Nc1ccc2c(c1)OCCO2)c1cc2sccc2n1Cc1ccccc1	1.4	.	.	.	.	.	.
O=C(CC1SC2=NCCN2C1=O)Nc1ccccc1 (stereo unspecified)	0.044	0.71	-1.3	.	.	.	.
CCOc1ccc2cc(C#N)c(SCC(=O)N3CCC(C)CC3)nc2c1	1.7	0.64	7.2*	9	6372*	1652	3440*
COc1ccc(-c2nc(C(N)=O)c3[nH]c(=O)n(-c4cccc(C)c4)c3n2)c(OC)c1	-0.79	-0.39	7.7*	13	10376*	1548	4292*
Cc1ccc(-n2cnnn2)c2cccnc12	-0.3	0.1	2.6*	8	8320*	1580	3228
CC1Cc2ccccc2N1C(=O)c1cc2sccc2n1Cc1ccc(F)cc1 (stereo unspecified)	-0.18	.	.	.	.	.	.
O=C(COC(=O)c1ccc(=O)n(Cc2ccccc2)n1)Nc1ccc2c(c1)OCCO2	-0.99	-1.6	0.16	4	.	.	.
CSc1nc2c(c(=O)n1Cc1ccccc1)SC(C)C2 (stereo unspecified)	0.43	0.08	5.4*	.	8668*	1704	3304*
COC(=O)c1ccccc1NC(=O)CN(C)S(=O)(=O)c1cc(C)ccc1OC	0.15	0.82	-0.39	2	.	.	.
FC(F)(F)c1cc(C(F)(F)F)c2ccc(N3CCN(c4ccc(Cl)cc4)CC3)nc2n1	-0.34	.	.	.	.	.	.
O=P(O)(O)C(O)C(F)(F)C(F)(F)C(F)(F)C(F)F (stereo unspecified)	0.7	-0.47	0.21	8	.	.	.
NS(=O)(=O)c1ccc(NCc2cc(Cl)ccc2OCc2ccccc2F)cc1	0.058	.	.	.	.	.	.
Brc1ccc(-c2nn3c(Cc4ccccc4)nnc3s2)o1	1.2	0.88	3.8*	-8	11236*	1820	3280
COc1cc(C2C(C(=O)c3ccco3)=C(O)C(=O)N2CCc2ccccc2)ccc1O (stereo unspecified)	-3.3*	-0.96	.	1	.	.	.
